The record followed here is ChEMBL document CHEMBL1139340, “Synthesis, radiosynthesis, and biological evaluation of carbon-11 and fluorine-18 labeled reboxetine analogues: potential positron emission tomography radioligands for in vivo imaging of the norepinephrine transporter” (J Med Chem, 2009).

Assay [1] addresses Sodium-dependent dopamine transporter (Homo sapiens, UniProt Q01959). Description: Displacement of [125I]RTI-55 from human DAT receptor expressed in canine kidney cells. It is filed as cell-based. The essentials:
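Competition binding against [¹²⁵I]RTI-55 in canine kidney cells stably transfected with human DAT. Ki in nM, geometric mean ± SD of at least three separate experiments, each run in triplicate.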

The species named for the next assay is Homo sapiens. Description: Selectivity for human NET over human SERT. The method, boiled down:
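Competition binding in stably transfected cells expressing human transporters: NET vs [3H]nisoxetine and SERT vs [3H]citalopram in HEK-293 cells; DAT vs [125I]RTI-55 in canine kidney cells. Ki as geometric mean of at least three experiments in triplicate; selectivity as ratio of SERT or DAT Ki to NET Ki.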

Bounds are passed on as bounds.

Chain of Sodium-dependent dopamine transporter (Q01959 whole entry): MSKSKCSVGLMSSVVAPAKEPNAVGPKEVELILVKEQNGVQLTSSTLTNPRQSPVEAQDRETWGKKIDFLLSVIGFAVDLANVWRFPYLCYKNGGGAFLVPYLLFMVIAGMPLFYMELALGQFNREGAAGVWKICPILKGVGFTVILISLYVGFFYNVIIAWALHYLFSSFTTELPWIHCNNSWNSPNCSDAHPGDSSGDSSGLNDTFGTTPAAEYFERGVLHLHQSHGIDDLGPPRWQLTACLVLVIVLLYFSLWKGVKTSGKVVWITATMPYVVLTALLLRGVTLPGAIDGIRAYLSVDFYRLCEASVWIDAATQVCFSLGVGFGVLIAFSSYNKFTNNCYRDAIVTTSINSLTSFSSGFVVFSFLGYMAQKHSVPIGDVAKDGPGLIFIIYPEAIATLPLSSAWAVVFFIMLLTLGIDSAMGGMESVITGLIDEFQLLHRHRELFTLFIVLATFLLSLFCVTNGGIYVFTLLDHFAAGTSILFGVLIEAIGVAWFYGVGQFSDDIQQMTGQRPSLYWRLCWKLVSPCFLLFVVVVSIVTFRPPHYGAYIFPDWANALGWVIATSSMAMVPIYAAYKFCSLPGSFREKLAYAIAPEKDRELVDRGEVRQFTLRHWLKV

In assay [1], `COc1ccccc1O[C@@H](c1ccccc1)[C@@H]1CNCCO1` had a Ki greater than 2000 nM. For the same compound, the Ratio Ki in the assay listed under Homo sapiens was determined as 195.
